Measurements reported in ChEMBL document CHEMBL3588757, “Structure-based design, synthesis and biological testing of piperazine-linked bis-epipodophyllotoxin etoposide analogs” (Bioorg Med Chem, 2015).

Experiments:
Type in all cases: functional
[1] = test system: K562; assay: Relative resistance, ratio of IC50 for etoposide-resistant human K/VP.5 cells to IC50 for human K562 cells
[2] = test system: KM12; assay: Cytotoxicity against human KM12 cells assessed as cell growth at 50 uM by SRB assay; conditions: read-out: Activity
[3] = test system: SW-620; assay: Cytotoxicity against human SW620 cells assessed as cell growth at 50 uM by SRB assay; conditions: read-out: Activity
[4] = test system: M14; assay: Cytotoxicity against human M14 cells assessed as cell growth at 50 uM by SRB assay; conditions: read-out: Activity
[5] = test system: UACC-257; assay: Cytotoxicity against human UACC257 cells assessed as cell growth at 50 uM by SRB assay; conditions: read-out: Activity
[6] = test system: OVCAR-4; assay: Cytotoxicity against human OVCAR4 cells assessed as cell growth at 50 uM by SRB assay; conditions: read-out: Activity
[7] = test system: OVCAR-5; assay: Cytotoxicity against human OVCAR5 cells assessed as cell growth at 50 uM by SRB assay; conditions: read-out: Activity
[8] = test system: MDA-MB-468; assay: Cytotoxicity against human MDA-MB-468 cells assessed as cell growth at 50 uM by SRB assay; conditions: read-out: Activity
[9] = test system: NCI-H322M; assay: Cytotoxicity against human NCI-H322M cells by SRB assay
Outline: (§1)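 NCI-60 panel screen; 5-dose testing giving GI50 per cell line, plus a single 10 µM one-dose test. Method details not given beyond the NCI screen.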

[10] = test system: HCC 2998; assay: Cytotoxicity against human HCC2998 cells by SRB assay
Outline: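 Measured in the NCI-60 human tumour cell line panel using five-dose testing. Growth was recorded at each dose for each cell line, and a GI50 was derived for each line.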

[11] = test system: SK-MEL-2; assay: Cytotoxicity against human SK-MEL-2 cells by SRB assay; outline: as §1
[12] = test system: SK-MEL-28; assay: Cytotoxicity against human SK-MEL-28 cells by SRB assay; outline: as §1
[13] = test system: OVCAR-3; assay: Cytotoxicity against human OVCAR3 cells by SRB assay; outline: as §1
[14] = test system: OVCAR-8; assay: Cytotoxicity against human OVCAR8 cells by SRB assay; outline: as §1
[15] = test system: TK-10; assay: Cytotoxicity against human TK10 cells by SRB assay; outline: as §1
[16] = test system: MCF7; assay: Cytotoxicity against human MCF7 cells by SRB assay; outline: as §1
[17] = test system: NCI-H522; assay: Cytotoxicity against human NCI-H522 cells assessed as cell growth at 0.005 uM by SRB assay; conditions: read-out: Activity
[18] = test system: SF-539; assay: Cytotoxicity against human SF539 cells assessed as cell growth at 0.005 uM by SRB assay; conditions: read-out: Activity
[19] = test system: LOX IMVI; assay: Cytotoxicity against human LOXIMVI cells assessed as cell growth at 0.005 uM by SRB assay; conditions: read-out: Activity
[20] = test system: UACC-62; assay: Cytotoxicity against human UACC62 cells assessed as cell growth at 0.005 uM by SRB assay; conditions: read-out: Activity
[21] = test system: 786-0; assay: Cytotoxicity against human 786-0 cells assessed as cell growth at 0.005 uM by SRB assay; conditions: read-out: Activity
[22] = test system: KM12; assay: Cytotoxicity against human KM12 cells assessed as cell growth at 0.05 uM by SRB assay; conditions: read-out: Activity
[23] = test system: LOX IMVI; assay: Cytotoxicity against human LOXIMVI cells assessed as cell growth at 0.05 uM by SRB assay; conditions: read-out: Activity
[24] = test system: SK-MEL-28; assay: Cytotoxicity against human SK-MEL-28 cells assessed as cell growth at 0.05 uM by SRB assay; conditions: read-out: Activity
[25] = test system: TK-10; assay: Cytotoxicity against human TK10 cells assessed as cell growth at 0.05 uM by SRB assay; conditions: read-out: Activity
[26] = test system: UO-31; assay: Cytotoxicity against human UO31 cells assessed as cell growth at 0.05 uM by SRB assay; conditions: read-out: Activity
[27] = test system: MOLT-4; assay: Cytotoxicity against human MOLT4 cells assessed as cell growth at 0.5 uM by SRB assay; conditions: read-out: Activity
[28] = test system: NCI-H226; assay: Cytotoxicity against human NCI-H226 cells assessed as cell growth at 0.5 uM by SRB assay; conditions: read-out: Activity
[29] = test system: NCI-H322M; assay: Cytotoxicity against human NCI-H322M cells assessed as cell growth at 0.5 uM by SRB assay; conditions: read-out: Activity
[30] = test system: ACHN; assay: Cytotoxicity against human ACHN cells assessed as cell growth at 0.5 uM by SRB assay; conditions: read-out: Activity
[31] = test system: MDA-MB-231; assay: Cytotoxicity against human MDA-MB-231/ATCC cells assessed as cell growth at 0.5 uM by SRB assay; conditions: read-out: Activity
[32] = test system: NCI-H226; assay: Cytotoxicity against human NCI-H226 cells assessed as cell growth at 5 uM by SRB assay; conditions: read-out: Activity
[33] = test system: NCI-H322M; assay: Cytotoxicity against human NCI-H322M cells assessed as cell growth at 5 uM by SRB assay; conditions: read-out: Activity
[34] = test system: NCI-H522; assay: Cytotoxicity against human NCI-H522 cells assessed as cell growth at 5 uM by SRB assay; conditions: read-out: Activity
[35] = test system: SK-MEL-28; assay: Cytotoxicity against human SK-MEL-28 cells assessed as cell growth at 5 uM by SRB assay; conditions: read-out: Activity
[36] = test system: UACC-257; assay: Cytotoxicity against human UACC257 cells assessed as cell growth at 5 uM by SRB assay; conditions: read-out: Activity
[37] = test system: UACC-62; assay: Cytotoxicity against human UACC62 cells assessed as cell growth at 5 uM by SRB assay; conditions: read-out: Activity
[38] = test system: OVCAR-3; assay: Cytotoxicity against human OVCAR3 cells assessed as cell growth at 5 uM by SRB assay; conditions: read-out: Activity
[39] = test system: OVCAR-5; assay: Cytotoxicity against human OVCAR5 cells assessed as cell growth at 5 uM by SRB assay; conditions: read-out: Activity
[40] = test system: NCI-H226; assay: Cytotoxicity against human NCI-H226 cells assessed as cell growth at 50 uM by SRB assay; conditions: read-out: Activity
[41] = test system: NCI-H322M; assay: Cytotoxicity against human NCI-H322M cells assessed as cell growth at 50 uM by SRB assay; conditions: read-out: Activity
[42] = read-out: LC50 (the source's name)
[43] = read-out: pLC50 (the source's name) (converted)

COc1cc([C@@H]2c3cc4c(cc3[C@@H](NC(=O)CN3CCN(CCCCCCCCCCN5CCN(CC(=O)N[C@@H]6c7cc8c(cc7[C@@H](c7cc(OC)c(O)c(OC)c7)[C@H]7C(=O)OC[C@@H]76)OCO8)CC5)CC3)[C@H]3COC(=O)[C@H]23)OCO4)cc(OC)c1O
Ratio IC50 [1]: 2.6 | growth at 50 µM [2]: -31% | growth at 50 µM [3]: -89% | growth at 50 µM [4]: -49% | growth at 50 µM [5]: -58% | growth at 50 µM [6]: -77% | growth at 50 µM [7]: -88% | growth at 50 µM [8]: -69% | GI50 ([9]; read-out: GI50): 0.387 µM | CC50 [9, 42]: > 50 µM | TGI ([9]; read-out: TGI): 1.64 µM | GI50 ([9]; read-out: pGI50 (converted)): 0.389 µM | CC50 [9, 43]: > 50.1 µM | TGI ([9]; read-out: pTGI (converted)): 1.62 µM | GI50 ([10]; read-out: GI50): 1.09 µM | CC50 [10, 42]: 20.5 µM | TGI ([10]; read-out: TGI): 8.39 µM | GI50 ([10]; read-out: pGI50 (converted)): 1.1 µM | CC50 [10, 43]: 20.4 µM | TGI ([10]; read-out: pTGI (converted)): 8.32 µM | GI50 ([11]; read-out: GI50): 3.96 µM | CC50 [11, 42]: 41 µM | TGI ([11]; read-out: TGI): 13.9 µM | GI50 ([11]; read-out: pGI50 (converted)): 3.98 µM | CC50 [11, 43]: 40.7 µM | TGI ([11]; read-out: pTGI (converted)): 13.8 µM | GI50 ([12]; read-out: GI50): 6.2 µM | CC50 [12, 42]: 29.8 µM | TGI ([12]; read-out: TGI): 13.6 µM | GI50 ([12]; read-out: pGI50 (converted)): 6.17 µM | CC50 [12, 43]: 29.5 µM | TGI ([12]; read-out: pTGI (converted)): 13.5 µM | GI50 ([13]; read-out: GI50): 1.81 µM | CC50 [13, 42]: 49.9 µM | TGI ([13]; read-out: TGI): 13.8 µM | GI50 ([13]; read-out: pGI50 (converted)): 1.82 µM | CC50 [13, 43]: 50.1 µM | TGI ([13]; read-out: pTGI (converted)): 13.8 µM | GI50 ([14]; read-out: GI50): 0.514 µM | CC50 [14, 42]: > 50 µM | TGI ([14]; read-out: TGI): 2.2 µM | GI50 ([14]; read-out: pGI50 (converted)): 0.513 µM | CC50 [14, 43]: > 50.1 µM | TGI ([14]; read-out: pTGI (converted)): 2.19 µM | GI50 ([15]; read-out: GI50): 1.44 µM | CC50 [15, 42]: 15.4 µM | TGI ([15]; read-out: TGI): 4.57 µM | GI50 ([15]; read-out: pGI50 (converted)): 1.45 µM | CC50 [15, 43]: 15.5 µM | TGI ([15]; read-out: pTGI (converted)): 4.57 µM | GI50 ([16]; read-out: GI50): 0.114 µM | CC50 [16, 42]: 37.4 µM | TGI ([16]; read-out: TGI): 8.5 µM | GI50 ([16]; read-out: pGI50 (converted)): 0.115 µM | CC50 [16, 43]: 37.2 µM | TGI ([16]; read-out: pTGI (converted)): 8.51 µM | growth at 0.005 µM [17]: 97% | growth at 0.005 µM [18]: 98% | growth at 0.005 µM [19]: 86% | growth at 0.005 µM [20]: 91% | growth at 0.005 µM [21]: 97% | growth at 0.05 µM [22]: 91% | growth at 0.05 µM [23]: 56% | growth at 0.05 µM [24]: 100% | growth at 0.05 µM [25]: 91% | growth at 0.05 µM [26]: 85% | growth at 0.5 µM [27]: 37% | growth at 0.5 µM [28]: 49% | growth at 0.5 µM [29]: 45% | growth at 0.5 µM [30]: 41% | growth at 0.5 µM [31]: 87% | growth at 5 µM [32]: 35% | growth at 5 µM [33]: -42% | growth at 5 µM [34]: -54% | growth at 5 µM [35]: 64% | growth at 5 µM [36]: -97% | growth at 5 µM [37]: 65% | growth at 5 µM [38]: 40% | growth at 5 µM [39]: 5% | growth at 50 µM [40]: -95% | growth at 50 µM [41]: -23%
